The values that follow come from ChEMBL document CHEMBL4610088, “Higginsianins D and E, Cytotoxic Diterpenoids Produced by Colletotrichum higginsianum” (J Nat Prod, 2020).

Data set [1] concerns HaCaT. Description: Cytotoxicity against human HaCaT cells at 1 to 10 uM after 72 hrs by MTT assay. The class given is cell-based. A digest of the protocol:
(§1)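 Cells cultured in DMEM with 10% FBS at 37 °C, 5% CO2. 2×10^4 cells seeded per well, exposed to 1 or 10 μM compound for 24, 48 and 72 h. MTT (0.5 mg/mL, phenol red-free DMEM) 3 h at 37 °C; formazan dissolved in acidic isopropanol. A570–A630 read; viability = test/control absorbance. Quadruplicate wells, three independent experiments.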
On the technique in general: Tetrazolium dyes change colour on reduction, which living cells bring about.

In data set [2] the test system is HaCaT. In words: Cytotoxicity against human HaCaT cells at 10 uM after 48 hrs by MTT assay relative to control. The class given is cell-based. A digest of the protocol: as §1
The test system of data set [3] is HaCaT. Description: Cytotoxicity against human HaCaT cells assessed as reduction in cell viability at 10 uM after 24 hrs by MTT assay relative to control. The class given is cell-based. The gist of the method: as §1
Data set [4] has as its system HaCaT. In words: Cytotoxicity against human HaCaT cells assessed as reduction in cell viability at 1 uM after 24 hrs by MTT assay relative to control. Format: cell-based. A digest of the protocol:
as §1

For data set [5], the system named is NCI-H1299. In words: Cytotoxicity against human NCI-H1299 cells at 1 uM after 72 hrs by MTT assay relative to control. The class given is functional. The gist of the method: as §1
For data set [6], the system named is NCI-H1299. Description: Cytotoxicity against human NCI-H1299 cells at 10 uM after 72 hrs by MTT assay relative to control. Format: functional. The gist of the method: as §1
In a further data set the test system is A-431. In words: Cytotoxicity against human A431 cells after 72 hrs by MTT assay. Format: functional, cell-based. The note with it: A-431, 72 h. A digest of the protocol: as §1
The test system of data set [7] is HaCaT. Description: Cytotoxicity against human HaCaT cells at 10 uM after 24 to 72 hrs by MTT assay. Format: cell-based. A digest of the protocol:
as §1

pIC50: −log10 of the molar value. The source made the active and inactive calls. No cut-off for these calls is given here.

As to `C=C1CC[C@H]2[C@](C)(CCC=C(C)C)[C@H](O)CC[C@]2(C)[C@@H]1C[C@@]1(C(=O)OC)OC(C)=C(C)C1=O`, the Activity entry in the data set on HaCaT [1] is listed as “Non-Toxic”; in the data set on HaCaT [2], “Toxic”; in the data set with HaCaT [3], 37%; in the data set on HaCaT [4], 40%; in the data set with NCI-H1299 [5] it was 22%; in the data set with NCI-H1299 [6], 26%. In addition, in the data set with A-431, the negative-log IC50 (pIC50) was 6.00.

Turning to `C=C1CC[C@H]2[C@](C)(CCC=C(C)C)[C@H](O)CC[C@]2(C)[C@@H]1C[C@]1(C(=O)OC)OC(C)=C(C)C1=O`, the Activity result is listed as “Non-Toxic” with HaCaT [1], “Toxic” in the data set on HaCaT [2], “Non-Toxic” in the data set on HaCaT [3] and “Non-Toxic” with HaCaT [4]. For the same compound, the result in the data set on NCI-H1299 [5] and with NCI-H1299 [6] was inactive.

Take `C=C1CC[C@H]2[C@](C)(CCC=C(C)C)[C@H](O)CC[C@]2(C)[C@@H]1Cc1c(O)c(C)c(C)oc1=O`: the Activity entry in the data set with HaCaT [7] is given as “Toxic”.

By pIC50 is commonly meant −log10 of the IC50, conventionally taken in molar units. A higher pIC50 goes with a small IC50.
